Assay outcomes: PubChem BioAssay, several laboratories
Sampled rows, rich in hits. Any-hit rate of the full collection: about 1.7%.
CASP6 VEID inh: inhibitors of human caspase-6; P55212; purified caspase-6, Z-VEID-R110 cleavage fluorescence; inhibition, % at 12.5 µM; 0.53% of 350,000 active; AID 686996;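 active = mean inhibition across replicates at least about 35%, with every replicate also reaching that limit, limit read from the data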;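 also: 0% = median of neutral control wells and 100% = no fluorescence left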
Target sequence (P55212 24-179 limits assumed): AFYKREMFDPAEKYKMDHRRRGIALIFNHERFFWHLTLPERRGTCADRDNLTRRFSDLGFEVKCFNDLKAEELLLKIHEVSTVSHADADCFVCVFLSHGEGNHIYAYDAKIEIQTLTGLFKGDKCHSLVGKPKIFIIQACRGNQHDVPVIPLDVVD
Target sequence (P55212 194-293 limits assumed): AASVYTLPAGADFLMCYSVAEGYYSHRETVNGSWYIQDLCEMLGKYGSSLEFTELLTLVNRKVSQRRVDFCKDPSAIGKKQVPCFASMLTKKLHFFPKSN
STEP inh: STEP (human) phosphatase inhibition. AID 588621. recombinant STEP, OMFP fluorogenic substrate, fluorescence. P54829. 0.25% of 360,000 active. inhibition, % at 20 µM;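 active = inhibition at 20 µM, scaled per plate between control wells, above about 37%, limit read from the data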;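 also: 0% = DMSO with enzyme and substrate and 100% = substrate only without enzyme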
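Test system: STEP tyrosine phosphatase / Reagent: OMFP at 25 µM / Doses: 20 µM, 1% DMSO / Read-out: percent inhibition scaled to no-enzyme and uninhibited-enzyme controls, plate-pattern corrected / Detection: FITC-channel fluorescence of OMFP product / Medium: Bis-Tris buffer pH 6.0, 2.5 mM DTT, 0.005% Tween 20 / Schedule: 20 min at room temperature, dark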
Scp1 inh: blocks human Scp-1 phosphatase activity. Recombinant Scp1, phosphopeptide, malachite green phosphate absorbance. inhibition, % at 20 µM. 0.88% of 340,000 active;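 active = inhibition above about 50% at 20 µM, limit read from the data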;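 also: plate controls were DMSO wells with enzyme for no effect and wells lacking enzyme for full effect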
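Test system – truncated SCP-1 phosphatase (76-261aa) · Reagent – Phosphorylated 17-residue peptide substrate · Incubation – 45 min room-temperature reaction, 5 min colour, 30 min stabiliser · Detection – colorimetric phosphate reagent with accelerator and stabiliser, absorbance at 630 nm · Measure – % inhibition at 20 µM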
DNMT1 inh: inhibitors of human DNMT1; inhibition (reported as % activation of signal), % at 10 µM; 0.83% of 360,000 active; P26358; DNMT1 molecular beacon, Hinp1I cleavage, fluorescence; in the data active = inhibition above about 50%
LMPTP block: blocks human LMPTP phosphatase; 0.22% of 360,000 active; recombinant LMPTP-A, OMFP fluorogenic substrate, fluorescence intensity; inhibition, % at 20 µM; AID 651560;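 active = compounds that cut the enzyme signal by at least half of the control window in the single-dose screen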;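 also: plate controls were DMSO wells with enzyme plus substrate for no effect and substrate without enzyme for full effect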
Target sequence (P24666 whole entry, looked up): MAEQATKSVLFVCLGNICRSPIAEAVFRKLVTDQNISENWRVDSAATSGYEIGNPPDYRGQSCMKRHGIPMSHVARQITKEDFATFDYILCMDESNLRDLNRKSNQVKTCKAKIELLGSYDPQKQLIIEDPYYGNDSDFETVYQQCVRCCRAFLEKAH
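material = LMPTP-A | quantity = 0.625 nM enzyme | reagent = OMFP substrate, 400 µM final | buffer or medium = Bis-Tris pH 6.0, DTT, detergent | detection = endpoint fluorescence intensity from OMFP dephosphorylation | dosing = single 20 µM dose | read-out basis = % inhibition relative to no-enzyme and uninhibited control wells | control set = no-enzyme and uninhibited controls | timing = 50 min at room temperature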
SUMO1 PPI mod: SUMO1-SIM interaction modulation; inhibition, % at 20 µM; 0.33% of 360,000 active; SUMO1 binding to a labelled peptide, TR-FRET, 1 h; in the data active = inhibition above about 37%
Target sequence (P63165 whole entry, looked up): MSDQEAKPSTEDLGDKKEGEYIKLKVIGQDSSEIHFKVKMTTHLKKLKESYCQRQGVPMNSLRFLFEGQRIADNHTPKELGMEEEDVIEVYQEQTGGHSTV
Beacon interf DR: beacon fluorescence artifact, dose response counter-screen. shares compounds with DNMT1 inh. molecular beacon fluorescence, spectral interference counter-screen. IC50, µM. 200 tested, under 10 active. AID 602382; call rule not given here
DNMT1 confirm: DNMT1 inhibition confirmation, single concentration | DNMT1 molecular beacon HinP1I cleavage, fluorescence | inhibition, % at 10 µM | shares compounds with DNMT1 inh | 8% of 2,300 active;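 active = average inhibition of at least 30% in the single-concentration confirmation test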
Beacon interf: shows spectral interference in the DNMT1 beacon assay | AID 602387 | activation (fluorescence interference), % at 10 µM | DNMT1 molecular beacon spectral interference counterscreen, fluorescence 485/520 | 1% of 2,300 active | shares compounds with DNMT1 inh;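 active = activation of at least 30% at 10 µM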;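 also: DNMT1 catalytic domain with a HinP1I cleavage step and a FAM/dabcyl DNA beacon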
An asterisk follows results filed as active; / = no result given; ! = not active in a repeat.

SMILES	CASP6 VEID inh	STEP inh	Scp1 inh	DNMT1 inh	LMPTP block	SUMO1 PPI mod	DNMT1 confirm	Beacon interf	others
c1ccc2c(c1)C1=NCCN1c1ccccc1-2	-4	3	/	66*	3	2	48*	0	Beacon interf DR=>99
CCSc1nnc(NC(=O)C2Cc3ccccc3CN2C(=O)c2ccco2)s1 (stereo not given)	/	1	-2	53*	3	20	4	0
NC(=O)C1CCN(C(=O)CNC(=O)c2ccc(Br)o2)CC1	-1	-2	-4	0	-2	3	/	/
CC=Cc1ccc2n(c1=O)C[C@@H]1[C@@H](CO)[C@H](C(=O)NCCCN(C)C)[C@H]2N1Cc1nccs1 (mixture of isomers)	0	/	/	/	/	/	/	/
C[C@H](CO)N1C[C@H](C)[C@H](CN(C)Cc2ccc(Cl)c(Cl)c2)Oc2ccc(NC(=O)Cc3ccccc3)cc2C1=O	3	/	/	/	/	/	/	/
Cc1ccc(C2=NS(=O)(=O)N(C)C(C(=O)NCc3ccccn3)=C2)cc1	0	-3	-14	2	0	-20	/	/
Cc1cc(C)n2c(Br)c(CSc3nc4ccccc4o3)nc2n1	/	4	23	59*	6	10	15	7
Cn1c(SCC(=O)NC(=O)NCc2ccco2)nnc1C(F)(F)F	/	-8	-4	-1	-1	0	/	/
CCC1Sc2ccccc2N(CC(=O)NCCC(C)C)C1=O (stereo not given)	6	1	-1	2	0	7	/	/
CC1(C)CC2C1CCC1(O)CC2(C)CCC1N(O)c1ccc(C(=O)NCCO)cn1 (stereo not given)	-2	-1	2	5	-1	-3	/	/
COc1ccc(N=C2S/C(=C\c3ccco3)C(=O)N2CC(C)C)cc1	/	1	10	-3	2	-4	/	/
COc1cccc(NC(=O)CSc2nnc(-c3ccco3)c(-c3ccco3)n2)c1	43*	9	66*	87*	3	26	2	0
COCC#Cc1cnc2c(c1)C(=O)N([C@@H](C)CO)C[C@@H](C)[C@H](CN(C)C(=O)Cc1ccncc1)O2	4	/	/	/	/	/	/	/
O=C(Nc1ccc(N2CCCC2)cc1)c1ccc([N+](=O)[O-])cc1Cl	-1	1	1	74*	36	-10	1	-2
CN(C1CCCCC1)S(=O)(=O)c1ccc(S(=O)(=O)N2CCN(C(=O)c3ccccc3F)CC2)cc1	/	0	-8	10	2	-1	/	/
O=C(CN1C(=O)NC2(CCCCCC2)C1=O)Nc1cccc(F)c1	-1	-1	1	0	1	-1	/	/
CN(C)CCNC(=O)c1cccc(-c2cc(NC=O)c3ncc(-c4cccc(C(F)(F)F)c4)n3c2)c1	-123	1	/	-16	-5	-144	/	/
C=CC[C@@H](CC(=O)N[C@@H](CO)Cc1ccccc1)C(=O)N[C@H](COC(=O)[C@@H](CC=C)Cc1ccc(F)cc1)Cc1ccccc1	-6	0	-5	62*	-1	4	0	1
Cc1cccc(Nc2ccncc2S(=O)(=O)NC(=O)NC(C)C)c1	-3	-2	-9	1	-1	4	/	/
CN(C)CC1CCC/C(=C\c2ccc(OC(=O)/C=C/c3ccc(Cl)c(Cl)c3)cc2)C1=O (stereo not given)	8	-1	1	50*	2	19	4	0
COc1ccc(-c2cnc3c(c2)C(=O)N([C@@H](C)CO)C[C@H](C)[C@H](CN(C)Cc2ccc(C(=O)O)cc2)O3)cc1	-2	/	/	/	/	/	/	/
O=C1CC(c2ccccc2)Oc2cc(O)cc(O)c21 (stereo not given)	5	-2	-1	-6	1	-2	/	/
COc1ccc(/C=N/NC(=O)c2ccc(NC(C)=O)cc2)cc1COc1ccc(F)cc1F	-3	1	24	77*	7	14	-2	-6
O=C(Nc1ccc(N2CCCC2)cc1)c1ccc2ccccc2c1	0	7	-3	61*	7	1	3	2
COc1ccc(/C=N/n2c(C)nc3c([nH]c4ccccc43)c2=O)cc1CN1CCCC(C)(C)C1	2	10	-4	54*	1	-3	4	3
SMILES	CASP6 VEID inh	STEP inh	Scp1 inh	DNMT1 inh	LMPTP block	SUMO1 PPI mod	DNMT1 confirm	Beacon interf	others
S=C(Nc1ccc(Cl)cc1)Nc1ccc2c(c1)OCCO2	2	-2	1	72*	1	13	2	3
COc1cccc(S(=O)(=O)N(C)C[C@H]2OCc3cn(nn3)CCCC(=O)N([C@@H](C)CO)C[C@@H]2C)c1	-1	-3	/	10	0	1	/	/
O=C(CCC1CCN(C(=O)C2CC=CCC2)CC1)Nc1ccccc1 (stereo not given)	-2	-4	/	6	-1	5	/	/
Nc1ccc(N(c2ccccc2)c2ccc(N)cc2)cc1	/	5	10	62*	5	-15	-1	0
COc1cccc(S(=O)(=O)N(C)C[C@@H]2Oc3cc(Br)ccc3S(=O)(=O)N([C@@H](C)CO)C[C@@H]2C)c1	-2	1	/	83*	-3	1	0	7
CS/C(=N\S(=O)(=O)c1cccs1)Nc1ccc(N2CCOCC2)cc1	-1	0	-5	83*!	0	4	2	2
O=C(NCc1ccccn1)c1coc(=O)c(Br)c1	/	0	14	4	-2	-10	/	/
Cc1ccc(/C=N/NC(=O)c2cc3c(ccc4ccccc43)o2)cc1[N+](=O)[O-]	/	-1	-7	80*	0	-8	-1	-7
CCn1c(/C=C/c2c(C)n(CC)c3ccccc23)nc2ccccc2c1=O	1	-2	-8	3	0	-1	/	/
COc1ccc(NC(=O)CCS(=O)(=O)c2ccc(OC)cc2)cc1	/	-1	-5	-1	-1	2	/	/
Cc1cccc(C(=O)NCCC(=O)N2CCc3ccccc3C2)c1	6	-2	-2	-5	0	0	/	/
CC1(C)CC(=O)C(Sc2nnc(-c3ccc(O)cc3)n2CC2CCCO2)C(=O)C1 (stereo not given)	3	0	-2	-4	-1	-1	/	/
Cc1cccn2c(=O)c(C=O)c(N3CC(C)OC(C)C3)nc12 (stereo not given)	/	0	2	-1	-1	-9	/	/
COCC#Cc1cnc2c(c1)C(=O)N([C@H](C)CO)C[C@H](C)[C@H](CN(C)C(=O)NC1CCCC1)O2	0	/	/	/	/	/	/	/
Cc1nc2ccccc2n1CC(=O)NN	2	0	-8	74*	0	21	1	4
